Laboratory results taken from ChEMBL document CHEMBL2021787 (Bioorg Med Chem Lett, 2012).

Tests used:
[1] = test system: Mycobacterium tuberculosis; test: Antimycobacterial activity against Mycobacterium tuberculosis H37Rv by agar dilution method; format: functional
How it was run: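 Agar dilution on Middlebrook 7H11 agar supplemented with OADC, following the NCCLS approach, using log-phase M. tuberculosis cultures. Run in triplicate. MIC was taken as the lowest concentration giving complete inhibition of growth.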

HepG2 = test: Cytotoxicity against human HepG2 cells at 20 to 25 uM after 48 hrs by MTT assay; format: cell-based; conditions: hepg2, 48 h
How it was run: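 HepG2 cells were seeded at 2500/well and grown 24 h, then exposed to compound for 48 h. MTT (20 µL of a 5 mg/mL stock) was added for 2.5 h at 37 °C, and OD was read at 570 nm. Results are reported as % inhibition at a single concentration.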

[2] = Plasma clearance in Wistar rat at 10 mg/kg, iv administered as single bolus dose; format: ADME, organism-based; design: dose 10 mg/kg, route intravenous
How it was run: (§1)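 Male Wistar rats given a single iv bolus of 10 mg/kg in 20% propylene glycol, 10% cremophor ELP and 20% N-methylpyrrolidone in normal saline. Plasma was assayed by reverse-phase HPLC with PDA detection. Parameters came from plasma concentration–time data by non-compartmental analysis.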

[3] = Tmax in Wistar rat at 50 mg/kg, po administered as single dose; format: ADME, organism-based; design: dose 50 mg/kg, route oral; conditions: in vivo
How it was run: (§2)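 Male Wistar rats got a single oral dose of 50 mg/kg as a suspension in 0.25% sodium CMC with Tween 80. Plasma was measured by reverse-phase HPLC with PDA detection and analysed non-compartmentally. AUC covered 10 h. Bioavailability was derived against a separate 10 mg/kg iv bolus dose in the same vehicle system as the iv study.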

[4] = Volume of distribution in Wistar rat at 10 mg/kg, iv administered as single bolus dose; format: ADME, organism-based; design: dose 10 mg/kg, route intravenous; conditions: in vivo; how it was run: as §1
[5] = Half life in Wistar rat at 10 mg/kg, iv administered as single bolus dose; format: ADME, organism-based; design: dose 10 mg/kg, route intravenous; conditions: in vivo; how it was run: as §1
[6] = (§3) AUC (0 to t) in Wistar rat at 10 mg/kg, iv administered as single bolus dose; format: ADME, organism-based, Plasma; design: dose 10 mg/kg, route intravenous; conditions: Wistar, plasma; how it was run: as §1
[7] = (§4) AUC (0 to t) in Wistar rat at 50 mg/kg, po administered as single dose; format: ADME, organism-based, Plasma; design: dose 50 mg/kg, route oral; conditions: Wistar, plasma; how it was run: as §2
[8] = Cmax in Wistar rat at 10 mg/kg, iv administered as single bolus dose; format: ADME, organism-based; design: dose 10 mg/kg, route intravenous; conditions: in vivo; how it was run: as §1
[9] = Elimination rate constant in Wistar rat at 10 mg/kg, iv administered as single bolus dose; format: ADME, organism-based; design: dose 10 mg/kg, route intravenous; conditions: in vivo; how it was run: as §1
[10] = (§5) Oral bioavailability in Wistar rat at 50 mg/kg administered as single dose; format: ADME, organism-based; conditions: Wistar, in vivo; how it was run: as §2
[11] = Cmax in Wistar rat at 50 mg/kg, po administered as single dose; format: ADME, organism-based; design: dose 50 mg/kg, route oral; conditions: in vivo; how it was run: as §2
[12] = test system: Mycobacterium tuberculosis; test: Ratio of INH MIC to compound MIC for Mycobacterium tuberculosis H37Rv by agar dilution method; format: functional
Rattus norvegicus [13] = test: as §3; format: ADME, organism-based, Plasma; design: dose 10 mg/kg, route intravenous; conditions: in vivo; how it was run: as §1
Rattus norvegicus [14] = test: as §4; format: ADME, organism-based, Plasma; design: dose 50 mg/kg, route oral; conditions: in vivo; how it was run: as §2
Rattus norvegicus [15] = test: as §5; format: ADME, organism-based; conditions: in vivo; how it was run: as §2

Row | Structure (SMILES) | MIC [1] | Activity (HepG2) | other results
1 | CC1(C)CC(=O)C2=C(C1)N(NC(=O)c1ccncc1)C1=C(C(=O)CC(C)(C)C1)C2c1ccccc1OCc1ccccc1 | 0.17 µM |  | 
2 | C/C(=N/NC(=O)c1ccncc1)c1cccc(CN2CCNCC2)c1O | 0.56 µM |  | 
3 | O=C(NN1C(=O)CCSC1c1ccccc1)c1ccncc1 (stereo not drawn) | 9.9 µM | 10.6% | 
4 | Cc1ccccc1C1SCCC(=O)N1NC(=O)c1ccncc1 (stereo not drawn) | 9.56 µM | 12.6% | 
5 | Cc1cccc(C2SCCC(=O)N2NC(=O)c2ccncc2)c1 (stereo not drawn) | 9.56 µM | 8.6% | 
6 | Cc1ccc(C2SCCC(=O)N2NC(=O)c2ccncc2)cc1 (stereo not drawn) | 9.56 µM | 12.4% | 
7 | COc1ccccc1C1SCCC(=O)N1NC(=O)c1ccncc1 (stereo not drawn) | 9.08 µM | 15.2% | 
8 | COc1cccc(C2SCCC(=O)N2NC(=O)c2ccncc2)c1 (stereo not drawn) | 9.08 µM | 10.4% | 
9 | COc1ccc(C2SCCC(=O)N2NC(=O)c2ccncc2)cc1 (stereo not drawn) | 4.54 µM | 12.6% | 
10 | COc1cc(C2SCCC(=O)N2NC(=O)c2ccncc2)cc(OC)c1OC (stereo not drawn) | 7.76 µM | 8.6% | 
11 | COc1cc(C2SCCC(=O)N2NC(=O)c2ccncc2)ccc1O (stereo not drawn) | 8.7 µM | 16.11% | 
12 | O=C(NN1C(=O)CCSC1c1ccccc1O)c1ccncc1 (stereo not drawn) | 19 µM | 8.6% | 
13 | O=C(NN1C(=O)CCSC1c1cccc(O)c1)c1ccncc1 (stereo not drawn) | 9.49 µM | 8.2% | 
14 | O=C(NN1C(=O)CCSC1c1ccc(O)cc1)c1ccncc1 (stereo not drawn) | 18.9 µM | 10.7% | 
15 | CN(C)c1ccc(C2SCCC(=O)N2NC(=O)c2ccncc2)cc1 (stereo not drawn) | 8.78 µM | 4.6% | 
16 | CC(C)c1ccc(C2SCCC(=O)N2NC(=O)c2ccncc2)cc1 (stereo not drawn) | 2.14 µM | 19% | 
17 | O=C(NN1C(=O)CCSC1c1ccccc1OCc1ccccc1)c1ccncc1 (stereo not drawn) | 0.24 µM | 10.6% | 
18 | O=C(NN1C(=O)CCSC1c1cccc(OCc2ccccc2)c1)c1ccncc1 (stereo not drawn) | 0.24 µM | 12.6% | 
19 | O=C(NN1C(=O)CCSC1c1ccc(OCc2ccccc2)cc1)c1ccncc1 (stereo not drawn) | 0.12 µM | 8.8% | clearance [2]: 1.35 L/h/kg; Tmax [3]: 3 h; Vd [4]: 1.99 L; half-life [5]: 1.14 h; AUC(0-t) [6]: 7.5 µg·h/mL; AUC(0-t) [7]: 5.87 µg·h/mL; Cmax [8]: 5.29 µg/mL; k el [9]: 0.000172 s⁻¹; bioavailability [10]: 16.7%; Cmax [11]: 1.31 µg/mL; Ratio [12]: 3
20 | O=C(NN1C(=O)CCSC1c1ccccc1[N+](=O)[O-])c1ccncc1 (stereo not drawn) | 2.12 µM | 28.8% | 

Row | Structure (SMILES) | MIC [1] | Activity (HepG2) | other results
21 | O=C(NN1C(=O)CCSC1c1cccc([N+](=O)[O-])c1)c1ccncc1 (stereo not drawn) | 0.56 µM | 28.6% | 
22 | O=C(NN1C(=O)CCSC1c1ccc([N+](=O)[O-])cc1)c1ccncc1 (stereo not drawn) | 1.11 µM | 32% | 
23 | O=C(NN1C(=O)CCSC1c1ccccc1Cl)c1ccncc1 (stereo not drawn) | 1.15 µM | 20.6% | 
24 | O=C(NN1C(=O)CCSC1c1ccc(Cl)cc1)c1ccncc1 (stereo not drawn) | 0.575 µM | 26.8% | 
25 | O=C(NN1C(=O)CCSC1c1ccccc1Br)c1ccncc1 (stereo not drawn) | 0.25 µM | 22.2% | 
26 | O=C(NN1C(=O)CCSC1c1ccc(Br)cc1)c1ccncc1 (stereo not drawn) | 0.5 µM | 18.4% | 
27 | O=C(NN1C(=O)CCSC1c1ccccc1F)c1ccncc1 (stereo not drawn) | 0.6 µM | 18.6% | 
28 | O=C(NN1C(=O)CCSC1c1cccc(F)c1)c1ccncc1 (stereo not drawn) | 0.6 µM | 16.4% | 
29 | O=C(NN1C(=O)CCSC1c1ccc(F)cc1)c1ccncc1 (stereo not drawn) | 0.3 µM | 18.6% | 
30 | O=C(NN1C(=O)CCSC1c1ccccc1C(F)(F)F)c1ccncc1 (stereo not drawn) | 0.52 µM | 24.2% | 
31 | O=C(NN1C(=O)CCSC1c1cccc(C(F)(F)F)c1)c1ccncc1 (stereo not drawn) | 0.52 µM | 26.4% | 
32 | O=C(NN1C(=O)CCSC1c1ccc(C(F)(F)F)cc1)c1ccncc1 (stereo not drawn) | 0.13 µM | 20.6% | 
33 | O=C(NN1C(=O)CCSC1Cc1ccco1)c1ccncc1 (stereo not drawn) | 41.2 µM | 18.6% | 
34 | O=C(NN1C(=O)CCSC1Cc1ccc([N+](=O)[O-])o1)c1ccncc1 (stereo not drawn) | 4.48 µM | 38.6% | 
35 | O=C(c1ccncc1)N1N=CCC1(O)C(F)(F)F (stereo not drawn) | 0.77 µM |  | 
36 | C/C(=N\NC(=O)c1ccncc1)c1ccc(NC(=S)Nc2ccc(F)cc2)cc1 | 0.45 µM |  | 
37 | O=C(NNCc1ccccc1)c1ccncc1 | 0.2 mg/L |  | 
38 | O=C(NN=C1CCCCC1)c1ccncc1 | 0.0004 µM |  | 
39 | NNC(=O)c1ccncc1 [ISONIAZID] | 0.36 µM | 10% | clearance [2]: 0.0126 L/h/kg; Tmax [3]: 2 h; Vd [4]: 0.026 L; AUCt (Rattus norvegicus [13]): 684 µg·h/mL; AUCt (Rattus norvegicus [14]): 197.09 µg·h/mL; Cmax [8]: 298 µg/mL; k el [9]: 6.67e-05 s⁻¹; F (Rattus norvegicus [15]): 17.36%; Cmax [11]: 52.3 µg/mL
40 | Cc1c(CN2CCN(c3cccc(C(F)(F)F)c3)CC2)cc(-c2ccccc2)n1NC(=O)c1ccncc1 [SUDOTERB] | 0.25 mg/L |  | 
